The target of experiment [1] is T1, Tyrosine-protein kinase JAK3 (Homo sapiens) (UniProt P52333).
T1 sequence (whole entry): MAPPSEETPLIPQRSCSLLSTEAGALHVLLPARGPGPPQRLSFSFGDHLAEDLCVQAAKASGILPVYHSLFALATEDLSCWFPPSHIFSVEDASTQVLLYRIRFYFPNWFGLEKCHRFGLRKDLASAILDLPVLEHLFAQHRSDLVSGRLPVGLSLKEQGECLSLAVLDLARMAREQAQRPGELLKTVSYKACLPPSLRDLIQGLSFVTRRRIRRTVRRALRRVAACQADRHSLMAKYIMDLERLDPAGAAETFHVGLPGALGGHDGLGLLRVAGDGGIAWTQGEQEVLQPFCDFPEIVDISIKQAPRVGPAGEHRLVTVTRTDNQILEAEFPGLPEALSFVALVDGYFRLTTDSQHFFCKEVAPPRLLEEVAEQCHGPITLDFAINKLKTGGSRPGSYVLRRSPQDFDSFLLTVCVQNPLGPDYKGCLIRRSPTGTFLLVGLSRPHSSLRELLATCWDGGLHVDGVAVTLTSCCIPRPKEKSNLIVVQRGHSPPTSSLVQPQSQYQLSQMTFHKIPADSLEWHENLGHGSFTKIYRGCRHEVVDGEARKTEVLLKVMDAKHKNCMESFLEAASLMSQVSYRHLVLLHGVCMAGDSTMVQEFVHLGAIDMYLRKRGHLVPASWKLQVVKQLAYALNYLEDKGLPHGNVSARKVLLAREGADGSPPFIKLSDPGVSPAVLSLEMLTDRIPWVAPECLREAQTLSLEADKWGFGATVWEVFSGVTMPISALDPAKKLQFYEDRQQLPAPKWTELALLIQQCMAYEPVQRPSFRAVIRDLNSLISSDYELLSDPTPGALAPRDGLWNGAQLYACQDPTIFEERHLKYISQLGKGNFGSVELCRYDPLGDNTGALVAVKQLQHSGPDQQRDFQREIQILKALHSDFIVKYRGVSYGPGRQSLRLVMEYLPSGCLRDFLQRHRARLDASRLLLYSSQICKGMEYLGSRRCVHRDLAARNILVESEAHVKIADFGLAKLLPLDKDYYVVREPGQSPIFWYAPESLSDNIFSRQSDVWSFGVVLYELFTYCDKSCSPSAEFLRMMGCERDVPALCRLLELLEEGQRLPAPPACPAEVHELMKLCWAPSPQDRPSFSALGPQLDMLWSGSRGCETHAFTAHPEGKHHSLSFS
Kind of experiment: Inhibition of JAK3 JH1 catalytic domain at 1 uM. The method in brief: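 Single-concentration screen on the Ambit KINOMEscan platform, run against a panel of 250–400 kinases. Per-kinase inhibition was also summarized as S(90), the fraction of kinases inhibited by more than 90%.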

Experiment [2] concerns the target Calcium/calmodulin-dependent protein kinase type II subunit alpha (Homo sapiens) (UniProt Q9UQM7). Kind of experiment: Inhibition of CAMK2A at 1 uM. The method in brief: (§1)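 Ambit KINOMEscan screen at a single concentration across a 250–400 kinase panel, recorded as percent inhibition. Selectivity was expressed as S(90), the fraction of kinases inhibited >90%.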

Experiment [3] addresses Serine/threonine-protein kinase 16 (Homo sapiens) (UniProt O75716). Kind of experiment: Inhibition of STK16 at 1 uM.
Experiment [4] has as its target Phosphatidylinositol 4-kinase beta (Homo sapiens) (UniProt Q9UBF8). Kind of experiment: Inhibition of PIK4CB at 1 uM.
Experiment [5] has as its target RAC-gamma serine/threonine-protein kinase (Homo sapiens) (UniProt Q9Y243). Kind of experiment: Inhibition of AKT3 at 1 uM. In short, it runs like this: as §1
Experiment [6] concerns the target Homeodomain-interacting protein kinase 3 (Homo sapiens) (UniProt Q9H422). Kind of experiment: Inhibition of HIPK3 at 1 uM.
The target in experiment [7] is T2, Serine/threonine-protein kinase ULK2 (Homo sapiens) (UniProt Q8IYT8).
T2 sequence (whole entry): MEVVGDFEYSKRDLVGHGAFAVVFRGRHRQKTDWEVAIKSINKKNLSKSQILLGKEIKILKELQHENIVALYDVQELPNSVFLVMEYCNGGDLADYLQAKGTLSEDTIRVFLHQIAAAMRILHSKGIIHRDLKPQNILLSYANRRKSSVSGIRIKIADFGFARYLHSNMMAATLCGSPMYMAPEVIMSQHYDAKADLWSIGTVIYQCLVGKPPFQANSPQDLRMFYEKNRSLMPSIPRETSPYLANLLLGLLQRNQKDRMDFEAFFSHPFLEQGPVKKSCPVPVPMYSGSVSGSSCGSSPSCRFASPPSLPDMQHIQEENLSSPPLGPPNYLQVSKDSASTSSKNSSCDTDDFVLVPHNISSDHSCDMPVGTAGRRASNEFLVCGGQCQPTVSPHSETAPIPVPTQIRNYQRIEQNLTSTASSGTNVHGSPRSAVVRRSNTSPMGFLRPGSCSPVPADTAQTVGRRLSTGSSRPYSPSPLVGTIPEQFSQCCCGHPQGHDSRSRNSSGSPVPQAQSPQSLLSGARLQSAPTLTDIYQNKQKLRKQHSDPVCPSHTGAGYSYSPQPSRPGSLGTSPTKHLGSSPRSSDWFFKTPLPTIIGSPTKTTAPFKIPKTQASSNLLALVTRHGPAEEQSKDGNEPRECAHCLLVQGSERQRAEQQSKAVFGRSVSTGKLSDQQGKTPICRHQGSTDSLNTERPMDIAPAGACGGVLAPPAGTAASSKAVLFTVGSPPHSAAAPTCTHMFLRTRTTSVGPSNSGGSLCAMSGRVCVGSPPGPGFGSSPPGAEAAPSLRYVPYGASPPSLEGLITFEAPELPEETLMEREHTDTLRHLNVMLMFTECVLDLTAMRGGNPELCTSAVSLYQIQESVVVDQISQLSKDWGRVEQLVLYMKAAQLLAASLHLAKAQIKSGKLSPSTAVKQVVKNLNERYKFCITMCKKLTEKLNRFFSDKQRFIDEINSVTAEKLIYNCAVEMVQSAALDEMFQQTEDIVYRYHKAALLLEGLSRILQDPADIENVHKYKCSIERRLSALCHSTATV
Kind of experiment: Inhibition of ULK2 at 1 uM.

Phosphatidylinositol 4-kinase beta (Homo sapiens), sequence (Q9UBF8 2-816 limits assumed): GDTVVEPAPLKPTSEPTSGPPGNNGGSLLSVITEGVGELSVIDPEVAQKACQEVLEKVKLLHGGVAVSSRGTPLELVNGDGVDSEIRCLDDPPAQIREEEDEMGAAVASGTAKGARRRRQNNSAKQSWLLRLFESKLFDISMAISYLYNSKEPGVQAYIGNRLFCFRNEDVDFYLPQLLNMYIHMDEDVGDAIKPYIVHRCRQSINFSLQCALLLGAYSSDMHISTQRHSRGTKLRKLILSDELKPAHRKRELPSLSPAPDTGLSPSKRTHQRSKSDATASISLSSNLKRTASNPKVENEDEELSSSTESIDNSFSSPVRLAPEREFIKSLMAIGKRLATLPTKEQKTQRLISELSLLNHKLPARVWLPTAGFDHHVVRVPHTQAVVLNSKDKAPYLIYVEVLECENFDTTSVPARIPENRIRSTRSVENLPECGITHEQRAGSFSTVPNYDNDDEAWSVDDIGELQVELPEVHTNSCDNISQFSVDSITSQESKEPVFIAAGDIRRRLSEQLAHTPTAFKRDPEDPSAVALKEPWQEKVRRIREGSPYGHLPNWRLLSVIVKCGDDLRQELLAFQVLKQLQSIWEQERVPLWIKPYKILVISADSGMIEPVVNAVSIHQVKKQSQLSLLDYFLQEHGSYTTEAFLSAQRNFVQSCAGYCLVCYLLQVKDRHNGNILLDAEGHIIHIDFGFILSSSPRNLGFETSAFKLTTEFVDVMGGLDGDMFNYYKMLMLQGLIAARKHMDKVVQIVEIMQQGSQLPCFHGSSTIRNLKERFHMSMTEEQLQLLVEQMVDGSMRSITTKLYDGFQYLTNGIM
RAC-gamma serine/threonine-protein kinase (Homo sapiens), sequence (Q9Y243 whole entry): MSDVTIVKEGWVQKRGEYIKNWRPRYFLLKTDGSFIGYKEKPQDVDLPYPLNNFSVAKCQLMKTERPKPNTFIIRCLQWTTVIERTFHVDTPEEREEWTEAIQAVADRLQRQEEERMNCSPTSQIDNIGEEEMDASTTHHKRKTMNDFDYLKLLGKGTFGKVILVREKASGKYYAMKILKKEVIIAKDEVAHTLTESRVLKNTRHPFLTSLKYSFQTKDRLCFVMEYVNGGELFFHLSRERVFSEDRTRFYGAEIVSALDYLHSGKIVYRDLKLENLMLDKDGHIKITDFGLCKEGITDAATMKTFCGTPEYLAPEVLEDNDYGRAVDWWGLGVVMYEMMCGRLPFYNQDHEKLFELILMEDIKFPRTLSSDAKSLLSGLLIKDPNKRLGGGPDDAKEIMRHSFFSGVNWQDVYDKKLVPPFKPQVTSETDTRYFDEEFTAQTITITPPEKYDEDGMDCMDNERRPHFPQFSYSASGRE
Homeodomain-interacting protein kinase 3 (Homo sapiens), sequence (Q9H422 whole entry, looked up): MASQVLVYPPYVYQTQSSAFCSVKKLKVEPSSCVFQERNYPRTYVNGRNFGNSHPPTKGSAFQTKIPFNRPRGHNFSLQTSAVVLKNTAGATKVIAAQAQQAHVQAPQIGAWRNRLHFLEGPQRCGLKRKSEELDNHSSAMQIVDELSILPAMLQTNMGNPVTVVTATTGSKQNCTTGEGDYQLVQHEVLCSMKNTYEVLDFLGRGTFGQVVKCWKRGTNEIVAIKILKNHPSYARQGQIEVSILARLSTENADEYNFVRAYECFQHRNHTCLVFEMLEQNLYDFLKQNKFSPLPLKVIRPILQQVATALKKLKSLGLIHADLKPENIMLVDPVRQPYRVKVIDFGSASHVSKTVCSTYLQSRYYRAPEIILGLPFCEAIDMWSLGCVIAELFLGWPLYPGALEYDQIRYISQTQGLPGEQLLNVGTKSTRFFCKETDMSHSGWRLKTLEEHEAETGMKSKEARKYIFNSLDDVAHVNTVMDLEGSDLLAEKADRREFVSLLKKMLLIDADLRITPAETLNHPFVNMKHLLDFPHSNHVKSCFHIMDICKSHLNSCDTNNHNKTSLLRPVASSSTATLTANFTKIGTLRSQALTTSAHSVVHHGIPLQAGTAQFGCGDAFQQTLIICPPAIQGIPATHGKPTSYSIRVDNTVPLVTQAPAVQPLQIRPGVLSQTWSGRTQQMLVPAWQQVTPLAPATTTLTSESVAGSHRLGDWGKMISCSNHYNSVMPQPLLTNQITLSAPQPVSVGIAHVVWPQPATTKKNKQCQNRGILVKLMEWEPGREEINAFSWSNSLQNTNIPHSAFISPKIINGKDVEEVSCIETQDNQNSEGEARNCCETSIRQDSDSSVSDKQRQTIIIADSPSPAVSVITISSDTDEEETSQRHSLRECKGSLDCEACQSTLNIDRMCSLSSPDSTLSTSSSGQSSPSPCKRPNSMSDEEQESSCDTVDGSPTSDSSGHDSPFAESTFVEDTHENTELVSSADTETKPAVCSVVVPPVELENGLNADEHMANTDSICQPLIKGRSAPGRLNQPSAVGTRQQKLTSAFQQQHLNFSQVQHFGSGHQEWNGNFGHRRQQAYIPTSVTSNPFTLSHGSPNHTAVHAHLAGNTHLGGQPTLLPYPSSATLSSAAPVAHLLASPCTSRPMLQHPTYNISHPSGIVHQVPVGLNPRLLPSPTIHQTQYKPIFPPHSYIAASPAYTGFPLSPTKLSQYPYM
Serine/threonine-protein kinase 16 (Homo sapiens), sequence (O75716 whole entry): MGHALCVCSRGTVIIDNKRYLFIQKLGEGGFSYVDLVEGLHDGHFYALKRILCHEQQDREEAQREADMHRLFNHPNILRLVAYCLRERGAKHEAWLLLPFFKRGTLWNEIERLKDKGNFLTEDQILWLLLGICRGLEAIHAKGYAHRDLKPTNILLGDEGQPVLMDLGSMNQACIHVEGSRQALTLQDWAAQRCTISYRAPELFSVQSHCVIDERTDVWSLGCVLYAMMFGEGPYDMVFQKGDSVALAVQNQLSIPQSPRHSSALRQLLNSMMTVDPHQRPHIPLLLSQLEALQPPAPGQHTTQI
Calcium/calmodulin-dependent protein kinase type II subunit alpha (Homo sapiens), sequence (Q9UQM7 whole entry): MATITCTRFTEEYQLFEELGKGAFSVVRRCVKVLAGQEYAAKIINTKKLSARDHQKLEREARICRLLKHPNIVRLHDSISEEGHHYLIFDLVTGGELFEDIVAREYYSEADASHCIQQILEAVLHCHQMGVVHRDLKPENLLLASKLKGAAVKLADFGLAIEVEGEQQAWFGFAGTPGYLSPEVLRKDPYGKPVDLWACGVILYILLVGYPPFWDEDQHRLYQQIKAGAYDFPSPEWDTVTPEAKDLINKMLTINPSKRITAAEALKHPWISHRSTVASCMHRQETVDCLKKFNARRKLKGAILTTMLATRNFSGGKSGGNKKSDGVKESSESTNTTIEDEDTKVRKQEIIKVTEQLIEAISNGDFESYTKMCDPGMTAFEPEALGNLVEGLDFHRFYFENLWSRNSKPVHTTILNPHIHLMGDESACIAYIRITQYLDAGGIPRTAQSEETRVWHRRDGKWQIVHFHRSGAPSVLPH

Regarding `O=C(c1ccc(-c2cnc3c(c2)N(Cc2cc(Cl)ccc2C(F)(F)F)CCN3)cc1)N1CCCCC1`, the inhibition – broadly, the relative decrease from the control value, in per cent – in experiment [1] is 79.3%; in experiment [2], less than 50%; in experiment [3] it was less than 50%; in experiment [4] it was less than 50%; in experiment [5], less than 50%.

With `CN1CCN(c2ccc(-c3cnc4c(c3)N(Cc3c(F)ccc(F)c3Cl)CCN4)cn2)CC1`, the inhibition in experiment [1] was 83%; in experiment [2], less than 50%; in experiment [6] it was less than 50%; in experiment [3] it was less than 50%; in experiment [7] it was less than 50%; in experiment [4], less than 50%. In experiment [5], this molecule gave an inhibition of less than 50%.

Regarding `COC1CCN(C(=O)c2ccc(-c3cnc4c(c3)N(Cc3cc(Cl)ccc3C(F)(F)F)CCN4)cc2)CC1`, the inhibition in experiment [1] was 93.2%; in experiment [2], less than 50%; in experiment [3], less than 50%; in experiment [4], less than 50%; in experiment [5], less than 50%.

As for `O=C(O)c1ccc(-c2cnc3c(c2)N(Cc2cc(Cl)ccc2C(F)(F)F)CCN3)cc1`, the inhibition in experiment [1], in experiment [2], in experiment [3], in experiment [4] and in experiment [5] was less than 50% each time.

In the case of `FC(F)(F)c1ccc(Cl)cc1CN1CCNc2ncc(-c3ccnc(N4CCNCC4)c3)cc21`, the inhibition in experiment [1] is 88%; in experiment [2], less than 50%; in experiment [6], less than 50%; in experiment [3], less than 50%; in experiment [7] it was 78%; in experiment [4], less than 50%. The molecule further came in with an inhibition in experiment [5] of less than 50%.

For the molecule `CN1CCN(c2ccc(-c3cnc4c(c3)N(Cc3cc(Cl)ccc3Cl)CCN4)cn2)CC1`, the inhibition is 73% in experiment [1]; less than 50% in experiment [2]; less than 50% in experiment [6]; less than 50% in experiment [3]; less than 50% in experiment [7]; less than 50% in experiment [4]. For the same molecule, the inhibition in experiment [5] was less than 50%.

For `O=C(c1ccc(-c2cnc3c(c2)N(Cc2cc(Cl)ccc2C(F)(F)F)CCN3)cc1)N1CCC(N2CCCC2)CC1`, the inhibition was 98.7% in experiment [1]; less than 50% in experiment [2]; less than 50% in experiment [3]; less than 50% in experiment [4]; less than 50% in experiment [5].

For the molecule `CN1CCN(c2ccc(-c3cnc4c(c3)N(Cc3cc(Cl)ccc3C(F)(F)F)CCN4)cn2)CC1`, the inhibition was 75% in experiment [1]; less than 50% in experiment [2]; less than 50% in experiment [6]; less than 50% in experiment [3]; less than 50% in experiment [7]; less than 50% in experiment [4]. In experiment [5], this molecule came in with an inhibition of less than 50%.

As to `CC(=O)N1CCN(c2cc(-c3cnc4c(c3)N(Cc3cc(Cl)ccc3C(F)(F)F)CCN4)ccn2)CC1`, the inhibition is 88% in experiment [1]; less than 50% in experiment [2]; less than 50% in experiment [6]; less than 50% in experiment [3]; less than 50% in experiment [7]; less than 50% in experiment [4]. For the same molecule, the inhibition in experiment [5] was less than 50%.

In the case of `CN1CCN(c2ccc(-c3cnc4c(c3)N(Cc3cc(F)ccc3F)CCN4)cn2)CC1`, the inhibition in experiment [1] was 86.4%; in experiment [2], less than 50%; in experiment [6], less than 50%; in experiment [3], less than 50%; in experiment [7] it was less than 50%; in experiment [4], less than 50%. Besides, the inhibition in experiment [5] is less than 50%.

(Values after ChEMBL document CHEMBL1165965, “Synthesis and structure-activity relationships of 1,2,3,4-tetrahydropyrido[2,3-b]pyrazines as potent and selective inhibitors of the anaplastic lymphoma kinase” (Bioorg Med Chem, 2010).)
